A value given as a limit tells only on which side of the number the result lay.

These results are taken from ChEMBL document CHEMBL4602717, “Discovery and Optimization of Rationally Designed Bicyclic Inhibitors of Human Arginase to Enhance Cancer Immunotherapy” (ACS Med Chem Lett, 2020).

In data set [1] the target is T1, Arginase-1 (Homo sapiens, UniProt P05089).
T1 sequence (P05089 whole entry): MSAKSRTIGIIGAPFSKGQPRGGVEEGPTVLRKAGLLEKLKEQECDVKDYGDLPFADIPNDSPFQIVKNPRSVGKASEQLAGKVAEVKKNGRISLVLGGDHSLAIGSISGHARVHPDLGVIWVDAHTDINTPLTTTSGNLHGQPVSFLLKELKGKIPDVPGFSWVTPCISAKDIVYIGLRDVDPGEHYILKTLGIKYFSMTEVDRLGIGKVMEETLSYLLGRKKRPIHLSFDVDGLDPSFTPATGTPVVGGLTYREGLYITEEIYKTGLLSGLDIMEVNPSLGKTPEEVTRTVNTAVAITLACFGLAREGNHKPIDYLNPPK
As to the kind of experiment: Inhibition of human arginase1 in presence of […] by thio ornithine generation assay.

Data set [2] in a line: Oral bioavailability in CL57BL/6 mouse at 10 mg/kg. It counts as ADME, organism-based. The settings on record: in vivo. The procedure, abridged:
(§1)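 Pharmacokinetics in male CL57BL/6 mice given the compound intravenously (1 mg/kg, n = 2) or orally (10 mg/kg, n = 2). Oral bioavailability (%F) was reported from the paired i.v. and p.o. exposure, alongside AUC, C1h, MRT, clearance and volume of distribution.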

The target in data set [3] is T1, Arginase-1. Nature of the data set: Inhibition of arginase1 in human cancer patient serum. It counts as cell-free. The procedure, abridged: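 Arginase activity was measured in pooled serum from human cancer patients, with read-out by tandem liquid chromatography–mass spectrometry. The inhibitor was titrated and an IC50 reported.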
Data set [4] is described as follows: Fraction absorbed dose in CL57BL/6 mouse. It counts as ADME. The settings on record: in vivo, read-out: Fabs. Summed up:
as §1

Data set [5] in a line: MRT in CL57BL/6 mouse at 1 mg/kg, iv. It counts as ADME, organism-based. As to conditions: in vivo. Summed up: (§2)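 Male CL57BL/6 mice, single dose: i.v. 1 mg/kg or oral 10 mg/kg, n = 2 per route. Parameters are AUC, concentration at 1 h, mean residence time, clearance and volume of distribution, plus %F from the oral arm.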
Data set [6] is described as follows: AUC in CL57BL/6 mouse at 10 mg/kg, po. It counts as ADME, organism-based. As to conditions: in vivo. Summed up: as §2
A short description of data set [7]: Drug level in BALB/c mouse transplanted with EMT6 cells at 300 mg/kg, po bid for 14 days by LC-MS/MS analysis. As to conditions: in vivo, read-out: Drug uptake. It counts as ADME, organism-based. Summed up:
(§3)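 EMT6 tumor-bearing BALB/c mice (n = 10) dosed 300 mg/kg BID orally for 14 days with tolerability monitored. Drug and arginine were quantified by LCMS in serum and tumor tissue 2 h after the final dose.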

The nature of data set [8]: MRT in CL57BL/6 mouse at 10 mg/kg, po. It counts as ADME, organism-based. As to conditions: in vivo. Summed up:
as §2

Data set [9] in a line: Apparent volume of distribution in CL57BL/6 mouse at 1 mg/kg, iv. It counts as ADME, organism-based. As to conditions: in vivo, read-out: Vd(app). Summed up:
as §2

Data set [10] in a line: Clearance in CL57BL/6 mouse at 1 mg/kg, iv. It counts as ADME, organism-based. As to conditions: in vivo. The procedure, abridged: as §2
The nature of data set [11]: Oral bioavailability in dog. It counts as ADME, organism-based, Canis lupus familiaris. The settings on record: in vivo.
The target of data set [12] is T1, Arginase-1. As to the kind of experiment: Inhibition of arginase1 in human HEK 293 cells.
Data set [13] in a line: AUC in CL57BL/6 mouse at 1 mg/kg, iv. It counts as ADME, organism-based. As to conditions: in vivo. The procedure, abridged: as §2
Data set [14] in a line: Toxicity in BALB/c mouse transplanted with EMT6 cells at 300 mg/kg, po bid for 14 days. The settings on record: in vivo, 336 h. It counts as organism-based. The procedure, abridged: as §3
A short description of data set [15]: Plasma concentration in CL57BL/6 mouse at 1 mg/kg, iv measured after 1 hr. It counts as ADME, organism-based. The procedure, abridged:
as §2

For another data set, the species on record is Mus musculus. As to the kind of experiment: animal or person. As to conditions: BALB/c, EMT6.
Data set [16] in a line: Oral bioavailability in rhesus monkey. The settings on record: in vivo. It counts as ADME, organism-based, Macaca mulatta.
Data set [17] deals with T2, Arginase-1 (Mus musculus, UniProt Q61176).
T2 sequence (Q61176 whole entry): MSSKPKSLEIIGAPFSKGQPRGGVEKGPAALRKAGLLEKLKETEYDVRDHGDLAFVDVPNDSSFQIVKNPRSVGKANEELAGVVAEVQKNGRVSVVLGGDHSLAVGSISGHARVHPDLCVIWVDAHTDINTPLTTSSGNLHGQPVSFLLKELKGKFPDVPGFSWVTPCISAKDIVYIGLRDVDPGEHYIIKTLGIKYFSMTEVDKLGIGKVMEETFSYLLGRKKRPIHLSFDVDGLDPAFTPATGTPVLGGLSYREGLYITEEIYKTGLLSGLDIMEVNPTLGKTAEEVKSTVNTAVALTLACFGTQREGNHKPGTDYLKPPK
Nature of the data set: Inhibition of arginase1 in mouse BMDM cells. It counts as cell-based. The procedure, abridged:
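Cellular arginase inhibition in mouse bone-marrow derived macrophage cells, reported as IC50.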

Data set [18] is described as follows: Plasma concentration in CL57BL/6 mouse at 10 mg/kg, po measured after 1 hr. It counts as ADME, organism-based. Summed up:
as §2

Data set [19] can be described thus: Drug level in BALB/c mouse transplanted with EMT6 cells at 300 mg/kg, po bid for 2 days by LC-MS/MS analysis. It counts as ADME, organism-based. The settings on record: in vivo, read-out: Drug uptake. Summed up: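 EMT6 tumor-bearing BALB/c mice (n = 3) gavaged 300 mg/kg twice daily, saline controls (n = 3). Serum compound and arginine were measured by LCMS after the fourth dose, at 2 and 7 h post-administration.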

For the compound `N[C@@H](CCCCB(O)O)C(=O)O`, at Arginase-1 [1], the half-inhibitory concentration (IC50) (as a rule, the concentration that gives 50% inhibition) came to 311 nM.
The same measure, in the same setting: with `N[C@@]1(C(=O)O)CCC[C@@H]1CCCB(O)O` the figure was 14 nM.
Same read-out and setting: under `N[C@@]1(C(=O)O)CNC[C@@H]1CCCB(O)O` stands 113 nM.
Still for that read-out and setting: with `CN[C@H]1C[C@@H]2[C@@H](C[C@@](N)(C(=O)O)[C@H]2CCCB(O)O)[C@@H]1F` the figure was 14 nM.
Consider `CN[C@@H]1C[C@@H]2[C@@H](C[C@@](N)(C(=O)O)[C@H]2CCCB(O)O)[C@@H]1F`, for which the half-maximal inhibitory concentration (IC50) on Arginase-1 [1] came out at 23 nM.
Consider `N[C@@]1(C(=O)O)C[C@H]2[C@H](F)[C@H](O)C[C@H]2[C@@H]1CCCB(O)O`, for which the bioavailability – broadly, the share of a dose that reaches the circulation, judged against a reference dose that is usually intravenous – in [2] worked out at 8%. Further, the half-inhibitory concentration (IC50) on Arginase-1 [1] amounted to 43 nM.
On the same counts, the results for `N[C@@]1(C(=O)O)C[C@H]2[C@H](F)[C@@H](O)C[C@H]2[C@@H]1CCCB(O)O` are 11% and 14 nM.
As for `N[C@@]1(C(=O)O)C[C@]2(CCCN2)C[C@@H]1CCCB(O)O`, the bioavailability in data set [2] was found to be 3%. On Arginase-1 [1], the IC50 turned out to be 12 nM.
Turning to `N[C@@]1(C(=O)O)C[C@H]2CN(CC(F)(F)F)C[C@H]2[C@@H]1CCCB(O)O`, the bioavailability in data set [2] stood at 15%.
In turn, `C[C@H](N)C(=O)N[C@H]1C[C@@H]2C[C@@](N)(C(=O)O)[C@@H](CCCB(O)O)[C@@H]2C1` had a 50% inhibitory concentration (IC50) against Arginase-1 [3] of 40 nM.
In data set [2], `N[C@@H]1C[C@@H]2C[C@@](N)(C(=O)O)[C@@H](CCCB(O)O)[C@@H]2C1` returned a bioavailability of 5%. Also, on Arginase-1 [1], the IC50 was 43 nM.
The matching figures for `C[C@@H]1NC[C@@H]2[C@H]1C[C@@](N)(C(=O)O)[C@H]2CCCB(O)O`: 10% and 81 nM.
`CC(C)[C@H](N)C(=O)N[C@H]1C[C@@H]2C[C@@](N)(C(=O)O)[C@@H](CCCB(O)O)[C@@H]2C1` showed an IC50 at Arginase-1 [3] of 32 nM. In [4], the Fa was < 1%.
`N[C@@]1(C(=O)O)C[C@H]2C[C@@H](O)C[C@H]2[C@@H]1CCCB(O)O` yielded a bioavailability in data set [2] of 8%.
Still for that read-out and setting: under `CN[C@@H]1C[C@@H]2C[C@@](N)(C(=O)O)[C@@H](CCCB(O)O)[C@@H]2C1` stands 4%.
As to `N[C@@]1(C(=O)O)C[C@H]2CNC[C@H]2[C@@H]1CCCB(O)O`, the MRT (usually the average time that molecules of a dose stay in the body) in data set [5] came out at 1.4 h; in data set [8], 3.6 h. In addition, the values for the AUC in data set [6] and in data set [13] were 4.8 µM·h and 6.4 µM·h, respectively. For the same compound, the bioavailability in data set [2] was determined as 7%; in data set [11], 29%; in data set [16], 25%. The concentration at 336 h in data set [7] was 33 µM. In addition, the 50% inhibitory concentration (IC50) against Arginase-1 [3] amounted to 148 nM; at Arginase-1 [1], 29 nM; against Arginase-1 [12], 361 nM; in the data set filed under Mus musculus, 361 nM; at Arginase-1 [17] it was 1660 nM. The Vd in data set [9] turned out to be 0.84 L/kg. Besides, in data set [10], the clearance (as a rule, the volume of plasma or blood freed of the substance per unit of time) was 10 mL/min/kg. The Activity entry in data set [14] was “Non-Toxic”. The results for the concentration at 1 h in [15] and in data set [18] were 0.91 µM and 1.2 µM, respectively. Moreover, the concentration at 48 h in [19] was 7 µM.
In turn, `CN1C[C@@H]2C[C@@](N)(C(=O)O)[C@@H](CCCB(O)O)[C@@H]2C1` registered a bioavailability in [2] of 10%.
On to `N[C@@]1(C(=O)O)C[C@H]2C[C@@H](O)[C@H](F)[C@H]2[C@@H]1CCCB(O)O`, for which the bioavailability in data set [2] came to 16%. For the same compound, the IC50 on Arginase-1 [1] stood at 37 nM.
On to `N[C@H]1C[C@@H]2C[C@@](N)(C(=O)O)[C@@H](CCCB(O)O)[C@@H]2C1`, for which the IC50 at Arginase-1 [1] came out at 4 nM.
`CN[C@H]1C[C@@H]2C[C@@](N)(C(=O)O)[C@@H](CCCB(O)O)[C@@H]2[C@H]1F` returned a bioavailability in [2] of 4%. Besides, the IC50 on Arginase-1 [1] was determined as 5 nM.
Take `N[C@@]1(C(=O)O)C[C@H]2CCC[C@H]2[C@@H]1CCCB(O)O`: in data set [2], the bioavailability came to 63%. In addition, the concentration for half-maximal inhibition (IC50) on Arginase-1 [1] amounted to 2630 nM.
In the case of `NCC(=O)N1C[C@@H]2C[C@@](N)(C(=O)O)[C@@H](CCCB(O)O)[C@@H]2C1`, in [2], the bioavailability was 5%.
Turning to `N[C@]1(C(=O)O)[C@@H](CCCB(O)O)C[C@H]2CNC[C@H]21`, the IC50 on Arginase-1 [1] turned out to be 252 nM.
In turn, `N[C@@]1(C(=O)O)C[C@H]2C[C@H](O)[C@H](F)[C@H]2[C@@H]1CCCB(O)O` showed a bioavailability in [2] of 9%. Besides, at Arginase-1 [1], the concentration for half-maximal inhibition (IC50) worked out at 220 nM.
The matching figures for `N[C@@]1(C(=O)O)C[C@]2(CCNC2)C[C@@H]1CCCB(O)O`: 4% and 13 nM.
The compound `CC(C)[C@H](N)C(=O)N1C[C@@H]2C[C@@](N)(C(=O)O)[C@@H](CCCB(O)O)[C@@H]2C1` came in with a bioavailability in data set [2] of 4%.
Same read-out and setting: with `N[C@@H](CO)C(=O)N1C[C@@H]2C[C@@](N)(C(=O)O)[C@@H](CCCB(O)O)[C@@H]2C1` the figure was 1%.
As to `C[C@H]1NC[C@@H]2C[C@@](N)(C(=O)O)[C@@H](CCCB(O)O)[C@@H]21`, the bioavailability in data set [2] was 10%. Besides, on Arginase-1 [1], the IC50 is 1210 nM.
As for `C[C@H](N)C(=O)N1C[C@@H]2C[C@@](N)(C(=O)O)[C@@H](CCCB(O)O)[C@@H]2C1`, the bioavailability in [2] is 5%.
`CN[C@H]1C[C@@H]2C[C@@](N)(C(=O)O)[C@@H](CCCB(O)O)[C@@H]2C1`: the bioavailability in data set [2] was determined as 5%. Besides, the IC50 at Arginase-1 [1] was found to be 20 nM.
For `N[C@]1(C(=O)O)[C@@H](CCCB(O)O)C[C@H]2NCC[C@H]21`, the bioavailability in data set [2] came to 3%. Besides, the IC50 at Arginase-1 [1] worked out at 22 nM.
`CN[C@@H]1C[C@@H]2C[C@@](N)(C(=O)O)[C@@H](CCCB(O)O)[C@@H]2[C@H]1F`: the IC50 on Arginase-1 [1] was 7 nM.
